In BindingDB's records for doi:10.1016/j.ejmech.2016.05.060 (Xi'An Jiaotong University, 2016):

Columns and labels:
[1] = molecular target: T1, Tyrosine-protein phosphatase non-receptor type 1 (Homo sapiens, UniProt P18031); test: Inhibition of human recombinant GST-tagged PTP1B catalytic domain expressed in Escherichia coli BL21-Conden plus (DE3) using pNPP as substrate
T1 sequence (P18031 whole entry): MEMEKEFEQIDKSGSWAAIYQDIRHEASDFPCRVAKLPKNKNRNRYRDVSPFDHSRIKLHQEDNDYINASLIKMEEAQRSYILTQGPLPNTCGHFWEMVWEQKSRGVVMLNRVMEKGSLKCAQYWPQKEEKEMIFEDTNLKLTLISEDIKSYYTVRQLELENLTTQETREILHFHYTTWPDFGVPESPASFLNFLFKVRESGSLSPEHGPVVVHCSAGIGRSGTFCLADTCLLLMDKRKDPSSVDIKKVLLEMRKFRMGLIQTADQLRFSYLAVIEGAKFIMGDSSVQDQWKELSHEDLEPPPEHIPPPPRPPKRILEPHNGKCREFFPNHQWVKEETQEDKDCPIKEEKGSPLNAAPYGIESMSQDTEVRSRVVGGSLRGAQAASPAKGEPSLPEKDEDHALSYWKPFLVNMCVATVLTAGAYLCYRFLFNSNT

[2] = molecular target: T2, M-phase inducer phosphatase 2 (Homo sapiens, UniProt P30305); test: Inhibition of human recombinant GST-tagged CDC25B assessed as reduction in dephosphorylation of florigenic phosphatase substrate preincubated for 1 hr followed by substrate addition measured after 1 hr by fluorescence assay
T2 sequence (P30305 whole entry): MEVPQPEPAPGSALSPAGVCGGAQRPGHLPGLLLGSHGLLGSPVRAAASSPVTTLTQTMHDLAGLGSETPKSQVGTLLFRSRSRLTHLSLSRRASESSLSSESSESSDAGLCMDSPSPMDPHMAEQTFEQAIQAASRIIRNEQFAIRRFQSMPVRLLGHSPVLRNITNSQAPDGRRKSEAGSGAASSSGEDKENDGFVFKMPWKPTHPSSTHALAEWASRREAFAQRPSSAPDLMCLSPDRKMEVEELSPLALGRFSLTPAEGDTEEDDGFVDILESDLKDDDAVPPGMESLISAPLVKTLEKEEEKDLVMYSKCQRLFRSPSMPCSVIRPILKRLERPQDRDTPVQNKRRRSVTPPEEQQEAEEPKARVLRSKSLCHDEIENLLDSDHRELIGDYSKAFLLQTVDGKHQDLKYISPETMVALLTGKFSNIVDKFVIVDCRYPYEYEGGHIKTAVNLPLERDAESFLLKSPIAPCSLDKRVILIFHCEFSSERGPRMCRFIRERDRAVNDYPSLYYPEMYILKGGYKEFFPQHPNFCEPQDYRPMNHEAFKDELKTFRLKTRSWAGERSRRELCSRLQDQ
In short: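 Purified GST-CDC25B fusion protein was preincubated with compound for 1 h, then fluorescein diphosphate ([…]) was added. Fluorescence was read within the linear range of the reaction after 1 h at room temperature. Na₃VO₄ served as positive control and DMSO as negative control.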

IC50 [1] | IC50 [2] | SMILES
6.83 µM | 3390 nM | CCOC(=O)c1c(C)[nH]c(/C=C2\S/C(=N\c3cccc(F)c3)N(c3cccc(F)c3)C2=O)c1C
6.09 µM | 2870 nM | CCOC(=O)c1c(C)[nH]c(/C=C2\S/C(=N\c3ccc(F)cc3)N(c3ccc(F)cc3)C2=O)c1C
 | 2740 nM | CCOC(=O)c1c(C)[nH]c(/C=C2\S/C(=N\c3ccc(OC)cc3)N(c3ccc(OC)cc3)C2=O)c1C
8.66 µM |  | CCOC(=O)c1c(C)[nH]c(/C=C2\S/C(=N\c3ccccc3)N(c3ccccc3)C2=O)c1C

Second part, the compound before the results:

SMILES | IC50 [1] | IC50 [2]
CCOC(=O)c1c(C)[nH]c(/C=C2\S/C(=N/O)N(C(C)C)C2=O)c1C |  | 5830 nM
CCOC(=O)c1c(C)[nH]c(/C=C2\S/C(=N\c3ccccc3F)N(c3ccccc3F)C2=O)c1C |  | 3660 nM
CC(C)N1C(=O)/C(=C/c2ccc(OCCN(C)c3ccccn3)cc2)S/C1=N\O |  | 2470 nM
[O]=[V]([OH])([OH])[OH] |  | 910 nM
